The text below walks through data of article PMC9494671 (ACS Omega, 2022).

For data set [1], the system named is Human hepatocellular carcinoma cell line (HepG2). The data set can be described thus: MTT cytotoxicity assay, HepG2. The class given is cell-based. As to conditions: for IC50: Homo sapiens, HepG2, 24 h, read-out: IC50 (μM) HePG2; for cytotoxic activity, class in words, HepG2: MTT assay. The essentials: (§1)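 Cells grown in RPMI-1640 with 10% FBS, penicillin 100 units/mL and streptomycin 100 μg/mL at 37 °C, 5% CO2. Seeded at 1.0 × 10^4 cells/well for 48 h, then exposed to a range of test compound concentrations for 24 h, with CA-4 as positive control. MTT (5 mg/mL solution) added for 4 h, formazan dissolved in DMSO, absorbance read at 570 nm. IC50 = 50% growth inhibition, mean ± SD.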

Data set [2] has as its system Human colorectal carcinoma cell line (HCT-116). Put plainly: MTT cytotoxicity assay, HCT-116. The class given is cell-based. As to conditions: for IC50: Homo sapiens, HCT-116, 24 h, read-out: IC50 (μM) HCT-116; for cytotoxic activity, class in words, HCT-116: MTT assay. The essentials:
as §1
A general note: Formazan colour is commonly taken as a measure of viable cells.

Data set [3] relates to Human breast adenocarcinoma cell line (MCF-7). The data set can be described thus: MTT cytotoxicity assay, MCF-7. It counts as cell-based. Particulars: for IC50: Homo sapiens, MCF7, 24 h, read-out: IC50 (μM) MCF-7; for cytotoxic activity, class in words, MCF-7: MTT assay. The procedure, abridged:
as §1

The test system of data set [4] is Epitheloid cervix carcinoma cell line (HeLa). Put plainly: MTT cytotoxicity assay, HeLa. It counts as cell-based, human. Particulars: for IC50: Homo sapiens, 24 h, read-out: IC50 (μM) HeLa; for cytotoxic activity, class in words, HeLa: MTT assay. The procedure, abridged:
as §1

Data set [5] has as its system HepG2, HCT-116, MCF-7, and HeLa cell lines. The data set can be described thus: MTT cytotoxicity assay, statements over the four tested cell lines. The class given is cell-based, human. Particulars: all tested cell lines. The essentials:
as §1

In a further data set the test system is tubulin. The data set can be described thus: In vitro tubulin polymerization inhibition assay. The class given is biochemical. As to conditions: read-out: IC50 (μM) tubulin polymerization inhibition; 4 mg/mL tubulin, 37 °C, OD340, mean ± SD from three independent experiments.

Some results are limits rather than exact numbers.

The IC50 is the concentration needed to halve the response being measured. As for `COc1cc(-c2csc(NC(=O)CCl)n2)cc(OC)c1OC` [Compound 4, 2-Chloro-N-(4-(3,4,5-trimethoxyphenyl)thiazol-2-yl)acetamide], the IC50 in data set [1] was found to be 62.6 ± 3.1 µM; in data set [2] it was 69 ± 3.5 µM; in data set [3], 62.9 ± 3.1 µM; in data set [4] it was 76.9 ± 3.8 µM. The “cytotoxic effect, class in words, tested cell lines” value (shortened to “cytotoxic effect, class in words”) in data set [5] was “weak (51–100 (weak))”.

On to `COc1cc(-c2csc(NC(=O)CNCCO)n2)cc(OC)c1OC` [Compound 5a, 2-((2-Hydroxyethyl)amino)-N-(4-(3,4,5-trimethoxyphenyl)thiazol-2-yl)acetamide], for which the IC50 in data set [1] stood at 22 ± 1.1 µM; in data set [2] it was 29.4 ± 1.5 µM; in data set [3], 30 ± 1.5 µM; in data set [4], 50.9 ± 2.5 µM. Besides, in data set [5], the “cytotoxic effect, class in words” value is on record as “moderate (21–50 (moderate))”.

In the case of `CCCCNCC(=O)Nc1nc(-c2cc(OC)c(OC)c(OC)c2)cs1` [Compound 5b, 2-(Butylamino)-N-(4-(3,4,5-trimethoxyphenyl)thiazol-2-yl)acetamide], the IC50 in data set [1] came to 10.9 ± 0.5 µM; in data set [2], 24.4 ± 1.2 µM; in data set [3], 22.8 ± 1.1 µM; in data set [4], 28.3 ± 1.4 µM. Also, the “cytotoxic activity, class in words, HepG2” value (“cytotoxic activity … HepG2” below) in data set [1] is “strong (11–20 (strong))”.

For the compound `COc1cc(-c2csc(NC(=O)CN3CCNCC3)n2)cc(OC)c1OC` [Compound 6a, 2-(Piperazin-1-yl)-N-(4-(3,4,5-trimethoxyphenyl)thiazol-2-yl)acetamide], the concentration for half-maximal inhibition (IC50) came to 8.17 ± 0.4 µM in data set [1]; 28.9 ± 1.4 µM in data set [2]; 40.9 ± 2 µM in data set [3]; 47.7 ± 2.4 µM in data set [4]; 4.5 ± 0.27 µM with tubulin.

As for `COc1cc(-c2csc(NC(=O)CN3CCN(C)CC3)n2)cc(OC)c1OC` [Compound 6b, 2-(4-Methylpiperazin-1-yl)-N-(4-(3,4,5-trimethoxyphenyl)thiazol-2-yl)acetamide], the 50% inhibitory concentration (IC50) came out at 74.6 ± 3.7 µM in data set [1], 83.7 ± 4.2 µM in data set [2], 65.3 ± 3.3 µM in data set [3] and 87.3 ± 4.4 µM in data set [4].

On to `CCN1CCN(CC(=O)Nc2nc(-c3cc(OC)c(OC)c(OC)c3)cs2)CC1` [Compound 6c, 2-(4-Ethylpiperazin-1-yl)-N-(4-(3,4,5-trimethoxyphenyl)thiazol-2-yl)acetamide], for which the IC50 in data set [1] was determined as 33.9 ± 1.7 µM; in data set [2], 37.2 ± 1.9 µM; in data set [3], 41.4 ± 2.1 µM; in data set [4] it was 48.2 ± 2.4 µM.

As to `COc1cc(-c2csc(NC(=O)CN3CCN(c4ccc(F)cc4)CC3)n2)cc(OC)c1OC` [Compound 6d, 2-(4-(4-Fluorophenyl)piperazin-1-yl)-N-(4-(3,4,5-trimethoxyphenyl)thiazol-2-yl)acetamide], the IC50 amounted to 4.03 ± 0.2 µM in data set [1]; 15.7 ± 0.8 µM in data set [2]; 9.64 ± 0.5 µM in data set [3]; 18.7 ± 0.9 µM in data set [4]; 5 ± 0.3 µM in the data set on tubulin.

Consider `COc1cc(-c2csc(NC(=O)CN3CCOCC3)n2)cc(OC)c1OC` [Compound 6e, 2-Morpholino-N-(4-(3,4,5-trimethoxyphenyl)thiazol-2-yl)acetamide], for which the concentration for half-maximal inhibition (IC50) was 19.8 ± 1 µM in data set [1]; 18 ± 0.9 µM in data set [2]; 39.1 ± 2 µM in data set [3]; 58.8 ± 2.9 µM in data set [4]; 3.72 ± 0.23 µM in the data set with tubulin. Moreover, the “cytotoxic activity … HepG2” value in data set [1] was “strong (11–20 (strong))”. The “cytotoxic activity, class in words, HCT-116” value (“cytotoxic activity … HCT-116” below) in data set [2] is “strong (11–20 (strong))”.

Consider `COc1cc(-c2csc(NC(=O)CNc3ccccc3)n2)cc(OC)c1OC` [Compound 7a, 2-(Phenylamino)-N-(4-(3,4,5-trimethoxyphenyl)thiazol-2-yl)acetamide], for which, in data set [1], the IC50 was determined as 94.1 ± 4.7 µM and the “cytotoxic activity … HepG2” value is “weak (51–100 (weak))”. Further, in data set [2], the concentration for half-maximal inhibition (IC50) amounted to 52.5 ± 2.6 µM and the “cytotoxic activity … HCT-116” value is given as “weak (51–100 (weak))”. Besides, in data set [3], the IC50 is > 100 µM and the “cytotoxic activity, class in words, MCF-7” value is recorded as “weak (51–100 (weak))”. In data set [4], the concentration for half-maximal inhibition (IC50) amounted to 54.1 ± 2.7 µM and the “cytotoxic activity, class in words, HeLa” value is listed as “noncytotoxic (above 100 (noncytotoxic))”.

Take `COc1cc(-c2csc(NC(=O)CNc3ccc(Br)cc3)n2)cc(OC)c1OC` [Compound 7b, 2-((4-Bromophenyl)amino)-N-(4-(3,4,5-trimethoxyphenyl)thiazol-2-yl)acetamide]: the IC50 in data set [1] was determined as 34.2 ± 1.7 µM; in data set [2], 9.35 ± 0.5 µM; in data set [3] it was 44.8 ± 2.2 µM; in data set [4] it was 13.1 ± 0.7 µM.

As to `COc1cc(-c2csc(NC(=O)CNc3ccc([N+](=O)[O-])cc3)n2)cc(OC)c1OC` [Compound 7c, 2-((4-Nitrophenyl)amino)-N-(4-(3,4,5-trimethoxyphenyl)thiazol-2-yl)acetamide], the 50% inhibitory concentration (IC50) in data set [1] worked out at 6.26 ± 0.3 µM; in data set [2], 7.3 ± 0.4 µM; in data set [3] it was 10 ± 0.5 µM; in data set [4], 9.85 ± 0.5 µM; with tubulin it was 2 ± 0.12 µM.

Take `COc1cc(-c2csc(NC(=O)CNc3ccc(Br)c(C(F)(F)F)c3)n2)cc(OC)c1OC` [Compound 7d, 2-((4-Bromo-3-(trifluoromethyl)phenyl)amino)-N-(4-(3,4,5-trimethoxyphenyl)thiazol-2-yl)acetamide]: the concentration for half-maximal inhibition (IC50) in data set [1] came to 28.1 ± 1.4 µM; in data set [2], 33.1 ± 1.7 µM; in data set [3], 41.4 ± 2.1 µM; in data set [4] it was 29.8 ± 1.5 µM; in the data set on tubulin, 3.42 ± 0.21 µM.

Consider `COc1cc(-c2csc(NC(=O)CNc3ccc(N4CCOCC4)cc3)n2)cc(OC)c1OC` [Compound 7e, 2-((4-Morpholinophenyl)amino)-N-(4-(3,4,5-trimethoxyphenyl)thiazol-2-yl)acetamide], for which the concentration for half-maximal inhibition (IC50) in data set [1] came out at 25.7 ± 1.3 µM; in data set [2], 31.2 ± 1.6 µM; in data set [3], 35 ± 1.7 µM; in data set [4], 41.5 ± 2.1 µM.

`COc1cc(-c2csc(NC(=O)CNN)n2)cc(OC)c1OC` [Compound 8, 2-Hydrazinyl-N-(4-(3,4,5-trimethoxyphenyl)thiazol-2-yl)acetamide]: the IC50 in data set [1] amounted to 3.35 ± 0.2 µM; in data set [2], 5.32 ± 0.3 µM; in data set [3] it was 8.66 ± 0.4 µM; in data set [4], 6.15 ± 0.3 µM; with tubulin it was 3.91 ± 0.24 µM.

As for `COc1cc(-c2csc(NC(=O)CN/N=C3\C(=O)Nc4ccc(Cl)cc43)n2)cc(OC)c1OC` [Compound 9a, (Z)-2-(2-(5-Chloro-2-oxoindolin-3-ylidene)hydrazinyl)-N-(4-(3,4,5-trimethoxyphenyl)thiazol-2-yl)acetamide], the half-maximal inhibitory concentration (IC50) in data set [1] was found to be 7.32 ± 0.4 µM; in data set [2], 10.1 ± 0.5 µM; in data set [3], 9.8 ± 0.5 µM; in data set [4], 10.6 ± 0.5 µM; in the data set on tubulin, 2.38 ± 0.14 µM.

Turning to `COc1cc(-c2csc(NC(=O)CN/N=C3\C(=O)Nc4ccc(C)cc43)n2)cc(OC)c1OC` [Compound 9b, (Z)-2-(2-(5-Methyl-2-oxoindolin-3-ylidene)hydrazinyl)-N-(4-(3,4,5-trimethoxyphenyl)thiazol-2-yl)acetamide], the IC50 in data set [1] came to 8.04 ± 0.4 µM; in data set [2], 9.93 ± 0.5 µM; in data set [3], 11.6 ± 0.6 µM; in data set [4] it was 13.4 ± 0.7 µM; in the data set with tubulin, 4.21 ± 0.26 µM.

Regarding `COc1cc(-c2csc(Nc3csc(N)n3)n2)cc(OC)c1OC` [Compound 10, N^4-(4-(3,4,5-Trimethoxyphenyl)thiazol-2-yl)thiazole-2,4-diamine], the 50% inhibitory concentration (IC50) was found to be 49.6 ± 2.5 µM in data set [1], 55.3 ± 2.8 µM in data set [2], 60.6 ± 3 µM in data set [3] and 48 ± 2.4 µM in data set [4]. In addition, in data set [5], the “cytotoxic effect, class in words” value was “moderate-to-weak”.

Consider `COc1cc(-c2csc(NC(=O)NCCCl)n2)cc(OC)c1OC` [Compound 11, 1-(2-Chloroethyl)-3-(4-(3,4,5-trimethoxyphenyl)thiazol-2-yl)urea], for which the half-inhibitory concentration (IC50) was determined as 93 ± 4.6 µM in data set [1], 86.7 ± 4.3 µM in data set [2], 95.8 ± 4.8 µM in data set [3] and 89.9 ± 4.5 µM in data set [4]. Also, the “cytotoxic effect, class in words” value in data set [5] was “weak (51–100 (weak))”.

With `COc1cc(-c2csc(NC(=O)NCCNc3ccccc3)n2)cc(OC)c1OC` [Compound 12, 1-(2-(Phenylamino)ethyl)-3-(4-(3,4,5-trimethoxyphenyl)thiazol-2-yl)urea], the IC50 is > 100 µM in data set [1], 88.5 ± 4.4 µM in data set [2], > 100 µM in data set [3] and 91.8 ± 4.6 µM in data set [4].

As for `CCN1CCN(CCNC(=O)Nc2nc(-c3cc(OC)c(OC)c(OC)c3)cs2)CC1` [Compound 13a, 1-(2-(4-Ethylpiperazin-1-yl)ethyl)-3-(4-(3,4,5-trimethoxyphenyl)thiazol-2-yl)urea], in data set [1], the IC50 was 14.2 ± 0.7 µM and the “cytotoxic activity … HepG2” value was “strong (11–20 (strong))”. In data set [2], the IC50 was determined as 20.1 ± 1 µM and the “cytotoxic activity … HCT-116” value is reported as “strong (11–20 (strong))”. For the same compound, in data set [3], the 50% inhibitory concentration (IC50) was 16.9 ± 0.8 µM and the “cytotoxic activity, class in words, MCF-7” value was “strong (11–20 (strong))”. Further, in data set [4], the 50% inhibitory concentration (IC50) worked out at 32.4 ± 1.6 µM and the “cytotoxic activity, class in words, HeLa” value is reported as “moderate (21–50 (moderate))”. The IC50 in the data set on tubulin is 5.11 ± 0.31 µM.

As for `COc1cc(-c2csc(NC(=O)NCCN3CCOCC3)n2)cc(OC)c1OC` [Compound 13b, 1-(2-Morpholinoethyl)-3-(4-(3,4,5-trimethoxyphenyl)thiazol-2-yl)urea], the half-maximal inhibitory concentration (IC50) was found to be 25.7 ± 1.3 µM in data set [1], 27.4 ± 1.4 µM in data set [2], 32 ± 1.6 µM in data set [3] and 43.9 ± 2.2 µM in data set [4].
